In general, inhibition refers to the drop in the measured response relative to a control, in per cent.

This passage reports inhibition and fold change (FC) results from ChEMBL document CHEMBL5653631, “A Potent and Selective ULK1 Inhibitor Suppresses Autophagy and Sensitizes Cancer Cells to Nutrient Stress” (iScience, 2018).

Each structure is given as a SMILES string.

For one assay, the species on record is Homo sapiens. As to the kind of experiment: Inhibition of human recombinant ABL at 15 nM in presence of ATP by radiometric assay relative to control. A digest of the protocol: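 Panel of 327 recombinant human kinases in radiometric activity assays, each screened in duplicate at a single inhibitor concentration; percent activity remaining relative to vehicle control, percent inhibition taken as 100 minus activity remaining.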

The target of assay [1] is Tyrosine-protein kinase Fyn (Homo sapiens) (UniProt P06241). The experiment in a line: Inhibition of human recombinant FYN at 15 nM in presence of ATP by radiometric assay relative to control.
Chain of Tyrosine-protein kinase Fyn (Homo sapiens) (P06241 2-537 limits assumed): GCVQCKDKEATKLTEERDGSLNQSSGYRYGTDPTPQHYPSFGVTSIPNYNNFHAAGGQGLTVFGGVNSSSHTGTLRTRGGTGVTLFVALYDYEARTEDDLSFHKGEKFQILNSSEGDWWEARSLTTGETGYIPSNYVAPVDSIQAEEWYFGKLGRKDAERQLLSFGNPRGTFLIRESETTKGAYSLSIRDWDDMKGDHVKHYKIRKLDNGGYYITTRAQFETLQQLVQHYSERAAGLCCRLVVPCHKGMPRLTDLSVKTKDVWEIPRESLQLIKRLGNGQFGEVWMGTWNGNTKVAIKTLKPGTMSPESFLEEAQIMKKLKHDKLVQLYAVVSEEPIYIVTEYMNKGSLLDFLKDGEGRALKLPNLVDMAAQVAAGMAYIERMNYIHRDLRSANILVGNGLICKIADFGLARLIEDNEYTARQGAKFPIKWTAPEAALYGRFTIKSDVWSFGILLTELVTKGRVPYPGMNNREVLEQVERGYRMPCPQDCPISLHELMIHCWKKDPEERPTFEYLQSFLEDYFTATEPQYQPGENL
Assay [2] deals with T1, Testis-specific serine/threonine-protein kinase 2 (Homo sapiens) (UniProt Q96PF2).
T1 sequence (whole entry): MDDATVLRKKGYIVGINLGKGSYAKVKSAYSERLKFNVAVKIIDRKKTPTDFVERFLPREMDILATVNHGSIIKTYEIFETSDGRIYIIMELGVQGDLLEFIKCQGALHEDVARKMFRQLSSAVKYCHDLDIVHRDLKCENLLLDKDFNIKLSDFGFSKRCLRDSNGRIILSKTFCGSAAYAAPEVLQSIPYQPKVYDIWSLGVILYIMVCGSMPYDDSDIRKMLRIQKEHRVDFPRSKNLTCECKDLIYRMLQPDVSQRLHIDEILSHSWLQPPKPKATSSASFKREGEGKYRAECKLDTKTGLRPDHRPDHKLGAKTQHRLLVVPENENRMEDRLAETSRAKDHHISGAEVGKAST
The experiment in a line: Inhibition of human recombinant TSSK2 at 15 nM in presence of ATP by radiometric assay relative to control.

The target of assay [3] is PAS domain-containing serine/threonine-protein kinase (Homo sapiens) (UniProt Q96RG2). As to the kind of experiment: Inhibition of human recombinant PASK at 40 nM in presence of ATP by radiometric assay relative to control.
Chain of PAS domain-containing serine/threonine-protein kinase (Homo sapiens) (Q96RG2 whole entry, the tested form may be a part): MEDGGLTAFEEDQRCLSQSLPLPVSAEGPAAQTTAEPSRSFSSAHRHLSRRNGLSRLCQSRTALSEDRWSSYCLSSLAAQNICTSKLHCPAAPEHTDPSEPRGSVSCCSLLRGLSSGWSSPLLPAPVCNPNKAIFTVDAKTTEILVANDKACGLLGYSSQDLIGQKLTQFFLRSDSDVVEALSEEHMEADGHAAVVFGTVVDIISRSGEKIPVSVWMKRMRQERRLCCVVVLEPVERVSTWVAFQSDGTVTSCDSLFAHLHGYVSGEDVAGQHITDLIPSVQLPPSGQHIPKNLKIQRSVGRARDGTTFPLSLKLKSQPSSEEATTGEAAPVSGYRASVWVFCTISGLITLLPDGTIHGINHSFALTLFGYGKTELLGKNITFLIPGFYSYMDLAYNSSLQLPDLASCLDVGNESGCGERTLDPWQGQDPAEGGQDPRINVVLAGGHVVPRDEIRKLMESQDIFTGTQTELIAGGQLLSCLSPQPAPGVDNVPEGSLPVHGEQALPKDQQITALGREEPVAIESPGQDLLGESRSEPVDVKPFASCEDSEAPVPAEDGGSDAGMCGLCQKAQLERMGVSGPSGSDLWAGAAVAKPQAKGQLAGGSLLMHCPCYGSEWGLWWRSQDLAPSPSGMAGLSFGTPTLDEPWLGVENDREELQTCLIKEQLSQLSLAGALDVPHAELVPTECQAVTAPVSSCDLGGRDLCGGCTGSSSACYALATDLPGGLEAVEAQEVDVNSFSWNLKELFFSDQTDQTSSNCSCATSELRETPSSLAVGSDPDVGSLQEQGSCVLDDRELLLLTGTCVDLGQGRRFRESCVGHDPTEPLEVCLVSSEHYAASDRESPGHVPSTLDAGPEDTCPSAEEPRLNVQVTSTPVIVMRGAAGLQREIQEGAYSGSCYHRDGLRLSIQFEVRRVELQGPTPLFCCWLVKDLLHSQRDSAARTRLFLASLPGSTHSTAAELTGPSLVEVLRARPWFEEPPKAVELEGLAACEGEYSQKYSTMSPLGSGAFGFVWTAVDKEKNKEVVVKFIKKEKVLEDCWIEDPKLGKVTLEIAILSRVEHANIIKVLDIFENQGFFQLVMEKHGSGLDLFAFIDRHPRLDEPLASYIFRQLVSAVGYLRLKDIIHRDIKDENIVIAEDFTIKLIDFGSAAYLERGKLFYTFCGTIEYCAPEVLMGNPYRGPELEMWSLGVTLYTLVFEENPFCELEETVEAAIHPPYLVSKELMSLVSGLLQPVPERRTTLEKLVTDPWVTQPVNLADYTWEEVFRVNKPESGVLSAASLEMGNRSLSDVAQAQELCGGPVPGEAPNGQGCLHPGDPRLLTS
Assay [4] concerns the target T2, Ephrin type-A receptor 3 (Homo sapiens) (UniProt P29320).
T2 sequence (whole entry): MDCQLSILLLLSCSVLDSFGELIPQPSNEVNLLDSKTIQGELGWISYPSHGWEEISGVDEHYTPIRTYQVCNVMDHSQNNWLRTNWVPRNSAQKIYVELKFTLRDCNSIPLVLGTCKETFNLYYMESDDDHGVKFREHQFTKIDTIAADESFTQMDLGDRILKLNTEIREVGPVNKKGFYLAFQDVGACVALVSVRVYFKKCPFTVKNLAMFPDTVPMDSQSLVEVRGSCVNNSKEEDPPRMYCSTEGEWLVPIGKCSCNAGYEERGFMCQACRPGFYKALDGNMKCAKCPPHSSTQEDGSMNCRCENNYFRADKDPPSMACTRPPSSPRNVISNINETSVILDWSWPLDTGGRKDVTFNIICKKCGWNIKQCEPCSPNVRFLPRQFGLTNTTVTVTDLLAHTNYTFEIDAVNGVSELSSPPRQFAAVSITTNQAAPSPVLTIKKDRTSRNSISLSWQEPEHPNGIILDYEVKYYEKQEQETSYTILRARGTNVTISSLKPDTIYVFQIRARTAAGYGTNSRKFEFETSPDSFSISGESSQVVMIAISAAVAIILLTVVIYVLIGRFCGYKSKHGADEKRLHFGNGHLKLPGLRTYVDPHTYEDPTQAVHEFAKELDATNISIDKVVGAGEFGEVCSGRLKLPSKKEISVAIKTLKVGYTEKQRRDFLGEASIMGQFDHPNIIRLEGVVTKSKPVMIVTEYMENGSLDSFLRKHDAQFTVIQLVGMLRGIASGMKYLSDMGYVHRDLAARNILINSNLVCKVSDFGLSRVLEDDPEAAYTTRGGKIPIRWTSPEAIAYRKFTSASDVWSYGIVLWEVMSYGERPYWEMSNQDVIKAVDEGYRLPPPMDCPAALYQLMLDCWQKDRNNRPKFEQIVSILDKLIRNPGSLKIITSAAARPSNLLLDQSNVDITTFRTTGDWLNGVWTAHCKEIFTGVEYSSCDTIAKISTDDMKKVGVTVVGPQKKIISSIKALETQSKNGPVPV
As to the kind of experiment: Inhibition of human recombinant EphA3 at 40 nM related to control ULK1.

In assay [5] the target is Serine/threonine-protein kinase WNK3 (Homo sapiens) (UniProt Q9BYP7). As to the kind of experiment: Inhibition of human recombinant Wnk3 at 40 nM related to control ULK1.
Chain of Serine/threonine-protein kinase WNK3 (Homo sapiens) (Q9BYP7 whole entry): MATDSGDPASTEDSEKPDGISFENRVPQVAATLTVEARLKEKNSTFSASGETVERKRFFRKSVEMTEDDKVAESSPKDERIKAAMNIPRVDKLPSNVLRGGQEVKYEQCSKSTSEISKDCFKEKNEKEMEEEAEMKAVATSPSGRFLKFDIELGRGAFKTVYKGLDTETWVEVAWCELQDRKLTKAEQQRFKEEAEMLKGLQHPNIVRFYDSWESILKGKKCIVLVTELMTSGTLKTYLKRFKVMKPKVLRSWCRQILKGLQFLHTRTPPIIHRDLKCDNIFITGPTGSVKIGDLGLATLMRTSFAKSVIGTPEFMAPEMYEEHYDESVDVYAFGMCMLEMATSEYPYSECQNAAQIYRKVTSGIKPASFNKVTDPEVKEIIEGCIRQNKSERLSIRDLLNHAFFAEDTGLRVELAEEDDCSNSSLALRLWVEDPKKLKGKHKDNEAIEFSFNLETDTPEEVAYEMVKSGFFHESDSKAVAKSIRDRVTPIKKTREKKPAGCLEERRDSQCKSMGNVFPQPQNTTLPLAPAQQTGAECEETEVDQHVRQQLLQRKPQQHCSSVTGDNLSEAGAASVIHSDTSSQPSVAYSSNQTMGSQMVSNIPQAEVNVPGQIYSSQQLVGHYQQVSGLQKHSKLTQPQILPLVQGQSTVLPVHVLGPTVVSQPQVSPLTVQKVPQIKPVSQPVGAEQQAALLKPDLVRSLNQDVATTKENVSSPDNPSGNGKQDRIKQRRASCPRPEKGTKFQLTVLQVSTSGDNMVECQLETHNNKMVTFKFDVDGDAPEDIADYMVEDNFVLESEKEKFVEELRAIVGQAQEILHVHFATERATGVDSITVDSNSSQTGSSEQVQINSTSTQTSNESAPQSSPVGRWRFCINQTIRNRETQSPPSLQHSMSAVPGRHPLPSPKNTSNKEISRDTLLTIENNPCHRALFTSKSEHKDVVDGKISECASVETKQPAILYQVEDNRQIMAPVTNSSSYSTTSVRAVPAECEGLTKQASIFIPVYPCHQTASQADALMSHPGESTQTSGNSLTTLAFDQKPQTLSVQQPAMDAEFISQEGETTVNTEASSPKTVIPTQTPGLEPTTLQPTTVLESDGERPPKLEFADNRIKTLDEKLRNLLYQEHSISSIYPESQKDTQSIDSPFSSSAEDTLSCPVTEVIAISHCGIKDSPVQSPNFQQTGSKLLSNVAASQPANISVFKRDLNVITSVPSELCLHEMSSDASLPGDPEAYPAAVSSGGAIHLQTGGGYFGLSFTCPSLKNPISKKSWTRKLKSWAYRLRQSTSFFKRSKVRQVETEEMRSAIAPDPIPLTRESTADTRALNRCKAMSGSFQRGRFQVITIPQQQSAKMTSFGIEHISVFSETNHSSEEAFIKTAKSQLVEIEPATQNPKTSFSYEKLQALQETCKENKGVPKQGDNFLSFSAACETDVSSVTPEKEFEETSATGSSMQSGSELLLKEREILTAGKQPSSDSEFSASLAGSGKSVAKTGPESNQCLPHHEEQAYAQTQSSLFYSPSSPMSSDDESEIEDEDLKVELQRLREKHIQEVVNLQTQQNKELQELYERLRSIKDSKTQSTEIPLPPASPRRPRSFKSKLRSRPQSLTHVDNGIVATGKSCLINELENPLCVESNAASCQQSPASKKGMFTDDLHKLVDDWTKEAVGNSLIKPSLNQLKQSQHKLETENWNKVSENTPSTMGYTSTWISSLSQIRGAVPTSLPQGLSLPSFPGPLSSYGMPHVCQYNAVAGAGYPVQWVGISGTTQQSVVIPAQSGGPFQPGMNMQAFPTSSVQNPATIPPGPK
For assay [6], the target named is Serine/threonine-protein kinase MRCK alpha (Homo sapiens) (UniProt Q5VT25). As to the kind of experiment: Inhibition of human recombinant MRCKa at 40 nM in presence of ATP by radiometric assay relative to control.
Assay [7] has as its target Serine/threonine-protein kinase 25 (Homo sapiens) (UniProt O00506). The experiment in a line: Inhibition of human recombinant YSK1 at 40 nM related to control ULK1.
Assay [8] concerns the target T3, Protein kinase C zeta type (Homo sapiens) (UniProt Q05513).
T3 sequence (whole entry): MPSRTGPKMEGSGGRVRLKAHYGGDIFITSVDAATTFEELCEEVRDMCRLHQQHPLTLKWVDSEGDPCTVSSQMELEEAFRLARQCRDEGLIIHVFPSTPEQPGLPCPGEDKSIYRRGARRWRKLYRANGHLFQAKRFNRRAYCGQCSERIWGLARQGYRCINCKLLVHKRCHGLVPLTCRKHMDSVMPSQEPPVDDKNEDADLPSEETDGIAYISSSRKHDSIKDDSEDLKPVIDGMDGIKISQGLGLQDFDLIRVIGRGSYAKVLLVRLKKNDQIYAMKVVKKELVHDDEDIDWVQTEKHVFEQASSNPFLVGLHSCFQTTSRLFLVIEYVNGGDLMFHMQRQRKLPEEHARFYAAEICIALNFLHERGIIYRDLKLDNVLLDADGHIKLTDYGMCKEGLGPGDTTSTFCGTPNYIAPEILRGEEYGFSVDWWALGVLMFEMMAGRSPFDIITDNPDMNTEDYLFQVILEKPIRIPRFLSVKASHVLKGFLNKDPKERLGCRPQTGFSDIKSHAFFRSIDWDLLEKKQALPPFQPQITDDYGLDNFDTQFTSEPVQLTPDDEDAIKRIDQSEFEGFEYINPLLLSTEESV
As to the kind of experiment: Inhibition of human recombinant PKCz at 500 nM in presence of ATP by radiometric assay relative to control.

The target of assay [9] is Dual specificity mitogen-activated protein kinase kinase 2 (Homo sapiens) (UniProt P36507). As to the kind of experiment: Inhibition of human recombinant MAP2K2 at 500 nM related to control ULK1.
Chain of Dual specificity mitogen-activated protein kinase kinase 2 (Homo sapiens) (P36507 whole entry): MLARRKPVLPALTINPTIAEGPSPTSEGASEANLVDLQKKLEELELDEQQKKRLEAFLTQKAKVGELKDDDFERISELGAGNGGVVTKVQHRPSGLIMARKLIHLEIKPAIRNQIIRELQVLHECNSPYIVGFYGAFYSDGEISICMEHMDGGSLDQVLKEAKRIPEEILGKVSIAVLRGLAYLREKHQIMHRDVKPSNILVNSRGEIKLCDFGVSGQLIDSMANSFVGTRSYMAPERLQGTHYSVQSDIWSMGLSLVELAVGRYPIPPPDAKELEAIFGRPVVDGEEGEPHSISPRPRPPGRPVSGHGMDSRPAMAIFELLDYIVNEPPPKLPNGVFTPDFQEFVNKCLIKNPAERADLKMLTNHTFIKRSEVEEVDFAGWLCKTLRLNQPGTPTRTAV

Chain of Serine/threonine-protein kinase 25 (Homo sapiens) (O00506 whole entry, looked up): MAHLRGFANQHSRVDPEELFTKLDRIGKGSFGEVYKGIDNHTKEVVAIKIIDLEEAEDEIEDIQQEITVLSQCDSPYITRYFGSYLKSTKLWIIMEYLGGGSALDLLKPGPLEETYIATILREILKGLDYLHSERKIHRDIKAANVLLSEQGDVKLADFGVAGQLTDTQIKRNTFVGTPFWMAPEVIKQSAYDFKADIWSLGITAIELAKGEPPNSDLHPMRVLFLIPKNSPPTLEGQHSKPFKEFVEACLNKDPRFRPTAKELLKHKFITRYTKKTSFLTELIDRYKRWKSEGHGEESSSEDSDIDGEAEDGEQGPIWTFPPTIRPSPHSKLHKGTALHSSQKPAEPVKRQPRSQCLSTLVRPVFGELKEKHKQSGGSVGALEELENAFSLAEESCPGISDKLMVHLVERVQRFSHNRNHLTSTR

As to `CC(C)[C@H](NC(=O)c1cc(-c2cnn3cc(-c4ccc(OCCN5CCCCC5)cc4)cnc23)cs1)C(F)(F)F`, the results for the inhibition (in the assay listed under Homo sapiens; in assay [1]; in assay [2]) were 82%, 16% and 1%, respectively.

Consider `O=C(N[C@@H](C1CC1)C(F)(F)F)c1cc(-c2cnn3cc(-c4ccc(F)cc4)cnc23)cs1`, for which the inhibition in assay [3] amounted to 12%; in assay [6], 2%. Also, the results for the fold change (FC) in assay [4], in assay [5] and in assay [7] were 0.21, 0.04 and 0, respectively.

As for `CNC(=O)c1ccccc1Oc1nc(Nc2cc(OC)c(OC)c(OC)c2)ncc1Br`, the inhibition in [8] was determined as 0%. For the same compound, the fold change (FC) in [9] turned out to be 0.
